ChEMBL document CHEMBL1926574, “Synthesis and biological evaluation of a new series of 1,2,4-triazolo[1,5-a]-1,3,5-triazines as human A(2A) adenosine receptor antagonists with improved water solubility” (J Med Chem, 2011)

Legend:
[1] = target: T1, Adenosine receptor A1 (Homo sapiens) (UniProt P30542); test: Displacement of [3H]DPCPX from human adenosine A1 receptor expressed in HEK293 cells at 10 uM by scintillation counting; type: cell-based
T1 sequence (whole entry): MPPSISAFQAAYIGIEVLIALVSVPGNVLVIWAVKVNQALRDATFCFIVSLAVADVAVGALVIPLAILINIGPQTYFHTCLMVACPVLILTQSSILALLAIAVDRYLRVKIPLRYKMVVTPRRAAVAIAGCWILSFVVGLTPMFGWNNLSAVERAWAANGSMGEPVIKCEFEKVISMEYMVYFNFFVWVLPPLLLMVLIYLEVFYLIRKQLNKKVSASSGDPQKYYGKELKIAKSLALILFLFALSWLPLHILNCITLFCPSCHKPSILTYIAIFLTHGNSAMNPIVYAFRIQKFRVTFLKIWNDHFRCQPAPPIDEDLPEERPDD

Adenosine receptor A2a = Adenosine receptor A2a (Homo sapiens, UniProt P29274); test: Displacement of [3H]ZM241385 from human adenosine A2A receptor expressed in HEK293 cells by scintillation counting; type: cell-based
Sequence of Adenosine receptor A2a (P29274 whole entry): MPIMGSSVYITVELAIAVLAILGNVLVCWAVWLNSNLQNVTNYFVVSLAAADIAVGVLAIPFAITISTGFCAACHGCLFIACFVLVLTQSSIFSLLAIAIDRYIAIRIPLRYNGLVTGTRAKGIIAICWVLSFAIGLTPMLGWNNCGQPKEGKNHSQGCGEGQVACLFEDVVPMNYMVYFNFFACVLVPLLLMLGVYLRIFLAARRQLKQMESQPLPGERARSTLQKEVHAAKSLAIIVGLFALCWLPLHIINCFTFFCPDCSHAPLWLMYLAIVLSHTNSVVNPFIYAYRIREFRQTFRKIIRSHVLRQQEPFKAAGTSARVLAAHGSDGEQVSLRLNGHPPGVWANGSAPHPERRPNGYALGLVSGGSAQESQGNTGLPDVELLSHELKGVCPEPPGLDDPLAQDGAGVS

[2] = target: T2, Adenosine receptor A3 (Homo sapiens) (UniProt P0DMS8); test: Displacement of [I125]I-AB-MECA from human adenosine A3 receptor expressed in CHO cells at 10 uM by scintillation counting; type: cell-based
T2 sequence (whole entry): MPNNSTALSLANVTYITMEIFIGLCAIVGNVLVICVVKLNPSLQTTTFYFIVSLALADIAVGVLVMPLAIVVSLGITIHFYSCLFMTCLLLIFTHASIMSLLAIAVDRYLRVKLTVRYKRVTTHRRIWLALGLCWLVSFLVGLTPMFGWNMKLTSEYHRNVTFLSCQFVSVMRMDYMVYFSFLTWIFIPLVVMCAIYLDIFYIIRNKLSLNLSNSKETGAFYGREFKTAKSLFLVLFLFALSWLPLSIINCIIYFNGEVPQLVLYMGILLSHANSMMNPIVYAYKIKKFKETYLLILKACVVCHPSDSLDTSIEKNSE

Adenosine receptor A2b = target: T3, Adenosine receptor A2b (Homo sapiens, UniProt P29275); test: Antagonist activity at human recombinant adenosine A2B receptor expressed in CHO cells assessed as inhibition of NECA-stimulated adenylyl cyclase activity; type: functional, cell-based
T3 sequence (P29275 whole entry): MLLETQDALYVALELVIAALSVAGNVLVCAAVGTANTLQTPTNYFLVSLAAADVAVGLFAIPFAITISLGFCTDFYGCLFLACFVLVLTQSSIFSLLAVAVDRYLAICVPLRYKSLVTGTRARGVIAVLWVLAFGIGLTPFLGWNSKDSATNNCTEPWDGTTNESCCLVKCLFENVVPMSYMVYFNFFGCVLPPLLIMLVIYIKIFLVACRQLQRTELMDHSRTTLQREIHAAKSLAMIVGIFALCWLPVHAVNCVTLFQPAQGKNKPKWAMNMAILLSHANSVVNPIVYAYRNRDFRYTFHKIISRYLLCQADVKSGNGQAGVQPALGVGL
Summary of the method: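 Membranes from CHO cells stably expressing the hA2B receptor were incubated 20 min with about 150,000 cpm [α-32P]ATP, without EGTA and NaCl. The read-out was antagonist concentration-dependent inhibition of NECA-stimulated adenylyl cyclase. IC50 was calculated with the Hill equation.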

Adenosine receptor A1 = target: T4, Adenosine receptor A1 (Homo sapiens, UniProt P30542); test: Displacement of [3H]DPCPX from human adenosine A1 receptor expressed in HEK293 cells by scintillation counting; type: cell-based
T4 sequence (P30542 whole entry): T1 sequence (whole entry)

Homo sapiens [3] = organism: Homo sapiens; test: Selectivity ratio of Ki for human adenosine A1 receptor to Ki for human adenosine A2A receptor
Homo sapiens [4] = organism: Homo sapiens; test: Selectivity ratio of Ki for human adenosine A3 receptor to Ki for human adenosine A2A receptor
[5] = target: T1, Adenosine receptor A1 (Homo sapiens); test: Antagonist activity at human adenosine A1 receptor; type: functional
[6] = target: T5, Adenosine receptor A2b (Homo sapiens) (UniProt P29275); test: Antagonist activity at human adenosine A2B receptor; type: functional
T5 sequence (whole entry): T3 sequence (P29275 whole entry)

[7] = target: T2, Adenosine receptor A3 (Homo sapiens); test: Antagonist activity at human adenosine A3 receptor; type: functional
Adenosine receptor A3 = target: T6, Adenosine receptor A3 (Homo sapiens, UniProt P0DMS8); test: Displacement of [I125]I-AB-MECA from human adenosine A3 receptor expressed in CHO cells by scintillation counting; type: cell-based
T6 sequence (P0DMS8 whole entry): T2 sequence (whole entry)

[8] = target: T7, Adenosine receptor A1 (Rattus norvegicus) (UniProt P25099); test: Antagonist activity at rat adenosine A1 receptor; type: functional
T7 sequence (whole entry): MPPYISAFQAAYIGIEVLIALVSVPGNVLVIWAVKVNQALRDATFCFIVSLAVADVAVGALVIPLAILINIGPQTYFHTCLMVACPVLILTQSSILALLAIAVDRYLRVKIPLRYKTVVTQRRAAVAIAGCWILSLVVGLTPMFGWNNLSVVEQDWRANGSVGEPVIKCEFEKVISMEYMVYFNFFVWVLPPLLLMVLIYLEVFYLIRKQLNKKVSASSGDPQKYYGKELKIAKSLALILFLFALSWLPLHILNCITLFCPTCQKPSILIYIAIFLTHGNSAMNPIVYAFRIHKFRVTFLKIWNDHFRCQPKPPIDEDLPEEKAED

| INH [5] [nM] | Antagonist potency (inhibitory concentration) [6] [nM] | Antagonist potency [7] [nM] | INH [8] [nM] | Compound | Activity [1] [%] | Ki (Adenosine receptor A2a) [nM] | Activity [2] [%] | IC50 (Adenosine receptor A2b) [nM] | Ki (Adenosine receptor A1) [nM] | Ratio Ki (Homo sapiens [3]) | Ratio Ki (Homo sapiens [4]) | Ki (Adenosine receptor A3) [nM] |
| --- | --- | --- | --- | --- | --- | --- | --- | --- | --- | --- | --- | --- |
|  |  |  |  | Nc1nc(N2CCN(C(=O)c3ccccc3)CC2)nc2nc(-c3ccco3)nn12 | 27.7 | 348 | 22.6 | > 100000 |  |  |  |  |
|  |  |  |  | Nc1nc(O)nc2nc(-c3ccco3)nn12 |  | 201 | 43.9 | > 10000 | 3110 | 15.5 | 50 |  |
|  |  |  |  | CC(C)(C)C(=O)N1CCN(c2nc(N)n3nc(-c4ccco4)nc3n2)CC1 | 38.7 | 58.4 | 32.3 | > 100000 |  |  |  |  |
|  |  |  |  | CC(C)(C)OC(=O)NCCCCCNc1nc(N)n2nc(-c3ccco3)nc2n1 |  | 44.7 | 68.6 | > 10000 | 963 | 21.5 |  |  |
|  |  |  |  | NCCCNc1nc(N)n2nc(-c3ccco3)nc2n1 | 44.3 | 270 | 40.5 | > 30000 |  |  |  |  |
|  |  |  |  | Nc1nc(N2CCN(Cc3ccc(F)cc3)CC2)nc2nc(-c3ccco3)nn12 |  | 52.3 | 71.3 | > 10000 | 655 | 12.5 |  |  |
|  |  |  |  | Nc1nc(N2CCCC2)nc2nc(-c3ccco3)nn12 |  | 59.1 | 75 | > 30000 | 1940 | 33 |  |  |
|  |  |  |  | CC(C)(C)OC(=O)NCCCNc1nc(N)n2nc(-c3ccco3)nc2n1 |  | 38.6 | 77.3 | 20600 | 344 | 9 |  |  |
| 562 | > 10000 | 0.108 |  | Cn1cc2c(nc(NC(=O)Cc3ccccc3)n3nc(-c4ccccc4)nc23)n1 |  |  |  |  |  |  |  |  |
|  |  |  |  | CC(C)(C)CC(=O)N1CCN(c2nc(N)n3nc(-c4ccco4)nc3n2)CC1 | 53.1 | 11.1 | 41.9 | > 100000 |  | 900 | > 900 |  |
|  |  |  |  | CC(C)(C)OC(=O)NCCNc1nc(NCCNC(=O)OC(C)(C)C)n2nc(-c3ccco3)nc2n1 | 7.4 | 4360 |  | > 100000 |  |  | 1.9 | 8490 |
|  |  |  |  | Nc1nc(N2CCN(C(=O)c3ccc([N+](=O)[O-])cc3)CC2)nc2nc(-c3ccco3)nn12 | 35.5 | 212 | 50.9 | > 100000 |  |  | 40 |  |
|  |  |  |  | Nc1nc(N2CCN(Cc3cccc(Cl)c3)CC2)nc2nc(-c3ccco3)nn12 |  | 51.8 | 52.7 | > 30000 | 1510 | 29 | 200 |  |
|  |  |  |  | O=C(Nc1nc(O)nc2nc(-c3ccco3)nn12)c1ccccc1 | 34.4 | 1750 | 75.9 | > 100000 |  |  |  |  |
|  |  |  |  | NCCNc1nc(N)n2nc(-c3ccco3)nc2n1 | 35.8 | 567 | 30.8 | > 100000 |  |  |  |  |
|  |  |  |  | Nc1nc(N2CCNCC2)nc2nc(-c3ccco3)nn12 | 28.6 | 153 | 29.9 | > 30000 |  |  |  |  |
|  |  |  |  | CC(C)(C)OC(=O)NCC1CCC(CNc2nc(N)n3nc(-c4ccco4)nc3n2)CC1 (stereo unspecified) |  | 69.7 | 75.5 | 7140 | 3890 | 56 |  |  |
|  |  |  |  | Nc1nc(N2CCN(Cc3ccc(Br)cc3)CC2)nc2nc(-c3ccco3)nn12 |  | 27.3 | 49.8 | > 10000 | 86.7 | 3.2 | 300 |  |
|  |  |  |  | CC(C)(C)OC(=O)NCCOCCOCCNc1nc(N)n2nc(-c3ccco3)nc2n1 |  | 17.8 | 74 | > 10000 | 1580 | 89 |  |  |

| INH [5] [nM] | Antagonist potency (inhibitory concentration) [6] [nM] | Antagonist potency [7] [nM] | INH [8] [nM] | Compound | Activity [1] [%] | Ki (Adenosine receptor A2a) [nM] | Activity [2] [%] | IC50 (Adenosine receptor A2b) [nM] | Ki (Adenosine receptor A1) [nM] | Ratio Ki (Homo sapiens [3]) | Ratio Ki (Homo sapiens [4]) | Ki (Adenosine receptor A3) [nM] |
| --- | --- | --- | --- | --- | --- | --- | --- | --- | --- | --- | --- | --- |
|  |  |  |  | Nc1nc(N2CCN(C(=O)C(Cl)Cl)CC2)nc2nc(-c3ccco3)nn12 | 34.6 | 282 | 33.6 | > 100000 |  |  |  |  |
|  |  |  |  | NCCCCCNc1nc(N)n2nc(-c3ccco3)nc2n1 |  | 90.1 | 49.9 | > 10000 | 2950 | 33 |  |  |
|  |  |  |  | Nc1nc(N2CCN(Cc3ccccc3)CC2)nc2nc(-c3ccco3)nn12 |  | 20.6 | 71.9 | > 30000 | 978 | 47.5 |  |  |
|  |  |  |  | Nc1nc(N2CCN(C(=O)Cc3ccccc3)CC2)nc2nc(-c3ccco3)nn12 |  | 94.8 | 64.5 | > 100000 | 3510 | 37 |  |  |
|  |  |  |  | Nc1nc(NC(=O)c2ccccc2)n2nc(-c3ccco3)nc2n1 |  | 44.1 | 67.2 | 7060 | 1800 | 40 |  |  |
|  |  |  |  | Nc1nc(N2CCN(C(=O)c3cccc4ccccc34)CC2)nc2nc(-c3ccco3)nn12 | 4.9 | 7680 | 31.1 | > 100000 |  |  |  |  |
|  |  |  |  | O=C(Nc1nc(Oc2ccccc2)nc2nc(-c3ccco3)nn12)c1ccccc1 | 26.2 | 1000 | 32.3 | > 10000 |  |  |  |  |
|  |  |  |  | CC(C)(C)OC(=O)NCCNc1nc(N)n2nc(-c3ccco3)nc2n1 |  | 40.9 |  | > 10000 | 3730 | 91 | 36 | 1490 |
|  |  |  |  | Nc1nc(N2CCN(C(=O)Cc3ccc(Cl)cc3)CC2)nc2nc(-c3ccco3)nn12 |  | 39.1 |  | > 100000 | 991 | 25 | 32 | 1260 |
|  | 3420 | 489 | 2720 | Nc1nc(Oc2ccccc2)nc2nc(-c3ccco3)nn12 |  |  |  |  |  |  |  |  |
|  |  |  |  | NCCNc1nc(NCCN)n2nc(-c3ccco3)nc2n1 | 10.7 | 38200 | 17.7 | > 100000 |  | 0.3 |  |  |
|  |  |  | 3300 | Nc1nc(N2CCN3C[C@@H](COc4cccc(F)c4)CC[C@H]3C2)nc2nc(-c3ccco3)nn12 |  |  |  |  |  |  |  |  |
|  |  |  |  | CC(C)(C)OC(=O)N1CCN(c2nc(N)n3nc(-c4ccco4)nc3n2)CC1 |  | 21 | 56.6 | > 10000 | 5400 | 257 | 400 |  |
|  |  |  |  | CCCCC(=O)N1CCN(c2nc(N)n3nc(-c4ccco4)nc3n2)CC1 | 10.8 | 124 | 56.2 | > 100000 |  |  |  |  |
|  | > 100000 | 170 | 557 | CSc1nc(NC(=O)C(c2ccccc2)c2ccccc2)n2nc(-c3ccco3)nc2n1 |  |  |  |  |  |  |  |  |
|  |  |  |  | COC(=O)CCC(=O)N1CCN(c2nc(N)n3nc(-c4ccco4)nc3n2)CC1 | 19.4 | 66.2 | 37.2 | > 100000 |  |  |  |  |
|  |  |  |  | Nc1nc(N2CCN(Cc3ccc(Cl)cc3)CC2)nc2nc(-c3ccco3)nn12 |  | 102 | 66.8 | > 30000 | 220 | 2.1 |  |  |
|  |  |  |  | Nc1nc(N2CCN(C(=O)C(c3ccccc3)c3ccccc3)CC2)nc2nc(-c3ccco3)nn12 |  | 92.9 | 40.6 | > 100000 | 7470 | 80 |  |  |
|  |  |  |  | Nc1nc(N)n2nc(-c3ccco3)nc2n1 |  | 160 | 36.4 | 11100 | 1410 | 9 |  |  |
